PolyA inh – inhibitors of polyadenylation in S. cerevisiae; S. cerevisiae SKY197-pL101 polyadenylation reporter, beta-gal luminescence; efflux-impaired pdr1/pdr3 knockout yeast; score 100 = 6 SD above DMSO; activity score, % at 12 µM; 300,000 tested, 0.02% active; AID 1875;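 active = lowest replicate activity score at least 50, where 100 means six control SD above control mean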;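 note: yeast exposed to compound for 9 h at 30 °C; higher score means more reporter readthrough which indicates perturbed polyadenylation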
HDAC3 inhib – human HDAC3 inhibition | O15379 | recombinant HDAC3, fluorogenic peptide/trypsin coupled, fluorescence | inhibition, % at 8.3 µM | 320,000 tested, 0.15% active; in the data active = inhibition above about 26%, passing the limit was not always enough
Target sequence (O15379 whole entry, looked up): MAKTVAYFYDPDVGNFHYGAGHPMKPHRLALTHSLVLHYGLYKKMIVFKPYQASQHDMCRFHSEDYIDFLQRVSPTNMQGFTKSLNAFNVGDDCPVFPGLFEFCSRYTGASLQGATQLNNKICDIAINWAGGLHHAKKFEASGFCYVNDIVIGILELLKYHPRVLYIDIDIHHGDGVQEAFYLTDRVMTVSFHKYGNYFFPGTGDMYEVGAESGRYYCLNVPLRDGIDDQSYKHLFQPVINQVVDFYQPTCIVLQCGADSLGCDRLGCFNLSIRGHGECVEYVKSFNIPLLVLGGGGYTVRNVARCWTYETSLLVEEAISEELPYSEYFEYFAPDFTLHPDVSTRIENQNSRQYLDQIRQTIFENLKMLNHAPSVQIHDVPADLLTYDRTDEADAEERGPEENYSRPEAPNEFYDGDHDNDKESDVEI
AI-2 QS modul – modulates the Vibrio harveyi AI-2 quorum sensing system. Vibrio harveyi JMH597 AI-2 luminescence/OD600 ratio, 9 h; stronger effect = lower value; strain lacks LuxN and CqsS sensors; 0 = neutral-control median. 300,000 tested, 0.4% active. activity change, % at 7.5 µM; in the data active = activity change below about -75%, passing the limit was not always enough;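 note: luminescence divided by OD600 gain over 9 h not by final OD600 alone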
T cruzi repl – T. cruzi replication inhibition | T. cruzi beta-gal in NIH3T3, luminescence, 90 h | 300,000 tested, 1.4% active | inhibition, % (test concentration not listed);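 active = mean inhibition across valid replicates above about 55%, limit read from the data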;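 note: signal also drops with host cell toxicity which is not excluded here; higher percent means less beta-gal luminescence so fewer parasites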
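System: NIH/3T3 fibroblasts plus reporter T. cruzi. Medium: DMEM plus 2% FBS. Probe or stimulus: 5000 reporter trypomastigotes per well. Compound: single 50 nL compound addition per well in DMSO. Incubation: co-culture of at least 90 h after 3 h attachment. Detection: GalScreen β-gal luminescence, detergent lysis, 60 min. Evaluation: parasite load inhibition, %.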
Efflux pump inh – blocks antifungal efflux pumps in multiplex yeast assay; 330,000 tested, 0.44% active; inhibition, % at 10 µM; S. cerevisiae Candida pump triplex, Nile Red efflux;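 active = plate passing quality check with inhibition over a set limit, or well fluorescence over plate mean plus 4 SD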;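 note: Nile Red retained in pooled yeast measured as flow cytometry median fluorescence; higher means more Nile Red kept so more efflux inhibition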
Yeast cmpd fluor – counter-screen for efflux pump inhibitors: compound fluorescence. AID 588517. shares compounds with Efflux pump inh. S. cerevisiae AD/pABC3, flow cytometry. 1,700 tested, 4% active. fluorescence ratio to DMSO, % at 10 µM;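 active = fluorescence ratio to DMSO above its plate's cutoff, the plate mean ratio plus 5 SD, cut at about 210% in these data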;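 note: unstained yeast with no Nile Red so the signal is compound autofluorescence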
CaMdr1 efflux inh – inhibitors of Candida albicans Mdr1 efflux pump | shares compounds with Efflux pump inh | S. cerevisiae AD/CaMDR1, Nile Red efflux, flow cytometry | inhibition, % at 10 µM | 1,700 tested, 1% active; in the data active = inhibition above about 26%;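 note: higher means more Nile Red retained so more efflux inhibition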
Cdr2 pump inh – inhibitors of Candida albicans Cdr2 efflux pump. 1,700 tested, 4% active. Nile Red retention ratio vs DMSO, % at 10 µM. shares compounds with Efflux pump inh. S. cerevisiae AD/CaCDR2, Nile Red retention, flow cytometry; in the data active = Nile Red retention ratio vs DMSO above about 190%;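 note: higher ratio means more blocking of Cdr2 efflux of the dye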
Cdr1 pump inh – Candida Cdr1 efflux pump inhibition; inhibition, % at 10 µM; S. cerevisiae AD/CaCDR1, Nile Red efflux, flow cytometry; shares compounds with Efflux pump inh; 1,700 tested, 1% active;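 active = inhibition above the screen-wide mean plus twice its standard deviation, cut at about 32% in these data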
Hits are given with their value; n = inactive; u = inconclusive; x = no result given. This is a sample that favours compounds with a hit; in the whole collection about 2.2% have one here.

SMILES	PolyA inh	HDAC3 inhib	AI-2 QS modul	T cruzi repl	Efflux pump inh	Yeast cmpd fluor	CaMdr1 efflux inh	Cdr2 pump inh	Cdr1 pump inh
COc1c(C)cc(Br)cc1C(=O)Nc1ccccc1N1CCN(C(=O)c2ccccc2)CC1	n	n	n	65.9	1.0	n	n	n	n
COc1ccc(-c2nc(NC(=O)c3nc4nccc(C)n4n3)sc2C)cc1	n	n	n	n	1.0	n	n	n	n
CCOC(=O)c1nn(-c2ccccc2)c(=O)c(C#N)c1C	n	n	n	n	1.0	n	n	n	n
O=C(O)CNS(=O)(=O)c1ccc2c3c(cccc13)C(=O)N2	n	n	n	n	0.7	n	n	n	n
O=C(Oc1ccc2c(=O)c(Cl)coc2c1)c1cccnc1	n	u	n	n	n	x	x	x	x
COc1ccc(C2CC(c3ccccc3C(F)(F)F)=NN2c2ccc(S(N)(=O)=O)cc2)cc1 (configuration not stated)	x	x	x	x	56	n	n	n	n
CCc1nnc(NC(=O)CCC(=O)NC2CCCCCCC2)s1	n	n	n	n	n	x	x	x	x
NC1=NC[C@H](Cc2ccc(O)cc2)N1CCc1cc(C(F)(F)F)cc(C(F)(F)F)c1	n	n	n	n	n	n	n	n	n
CC(C)=C1C2CCC1C1C(=O)N(c3nc(-c4ccc(C(C)C)cc4)c(C)s3)C(=O)C21 (configuration not stated)	n	n	n	n	0.4	n	n	n	n
COc1cccc(-c2c(C(=O)N/N=C(\C)c3ccc(Cl)s3)nnn2-c2nonc2N)c1	n	n	n	n	4.6	n	n	n	n
CC(C)(O)[C@@H]1CC[C@@](C)(C2CC[C@]3(C)C2[C@H](O)CC2[C@@]4(C)CC[C@H](O)C(C)(C)C4[C@@H](O[C@H]4O[C@@H](CO)[C@H](O)[C@@H](O)[C@@H]4O[C@@H]4O[C@H](CO)[C@@H](O)[C@H](O)[C@H]4O)C[C@]23C)O1 (stereo in doubt)	x	n	x	x	n	x	x	x	x
CCCCCc1cc(=O)oc2c(C(CCN3CCCC(C)C3)c3ccc(N(C)C)cc3)c(OC)cc(OC)c12 (configuration not stated)	n	n	n	n	1.0	n	n	n	n
CCCc1nnc(-c2cc(OC)c(OC)c(OC)c2)o1	n	n	n	n	1.9	n	n	n	n
Cc1ccc(C(=O)OCC(=O)NCC2COc3ccccc3O2)cc1 (configuration not stated)	x	n	x	x	0.9	n	n	n	n
CCOc1ccccc1N(CC(=O)NC1CCCC1)C(=O)CNC(=O)c1cccs1	n	n	n	n	n	x	x	x	x
O=C(O)CCNC(=O)/C(=C/C=C/c1ccccc1)NC(=O)c1ccccc1	n	n	n	n	n	x	x	x	x
CCN(C(=O)CSc1nnc2ccccn12)c1c(N)n(Cc2ccccc2)c(=O)[nH]c1=O	n	n	n	n	5.8	n	n	n	n
CC(=O)c1ccc(NC(=O)CN2C(=O)NC3(CCc4ccccc43)C2=O)cc1 (configuration not stated)	x	n	x	x	n	x	x	x	x
NC1=NC[C@@H](Cc2ccc(O)cc2)N1CCc1cccc2ccccc12	n	n	n	n	n	n	n	n	n
O=c1c2ccccc2ncn1CCCOc1ccccc1[N+](=O)[O-]	n	n	n	n	n	x	x	x	x
CC(=O)Nc1cccc(C(=O)NC2CCCc3c2cnn3-c2cc(C)cc(C)c2)c1 (configuration not stated)	n	n	n	n	n	x	x	x	x
O=C1Nc2cc(C(=O)N3CCOCC3)ccc2SC1N1CCOCC1 (configuration not stated)	n	n	n	n	19	n	n	n	n
COc1ccc(/C=N/NC(=O)CNC(=O)c2cccs2)cc1	n	n	n	n	n	x	x	x	x
CC(C)c1ccc(OCC(=O)NCc2ccco2)cc1	n	n	n	n	n	x	x	x	x
O=C(CN1C(=O)c2ccccc2C1=O)Nc1cccc(O)c1	n	n	u	n	n	x	x	x	x

Compound activity: PubChem BioAssay, several laboratories
